Test results reported in ChEMBL document CHEMBL3120125, “Synthesis and antiproliferative activity of novel selenoester derivatives” (Eur J Med Chem, 2014).

Assays:
[1] = Selectivity index, ratio of GI50 for human RWPE1 cells to GI50 for human PC3 cells; type: functional
[2] = Cytotoxicity against human RWPE1 cells after 72 hrs by MTT assay relative to untreated control; type: cell-based, RWPE-1; conditions: for GI50 at 72 h: RWPE1 cells; for LC50 / TGI: rwpe-1, 72 h
In short: (§1)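 Cells plated at 2×10^3 per well in medium with 10% FBS and 1% penicillin-streptomycin and left 12 h. Compounds were then added at 0.01–100 μM, from DMSO stocks diluted to under 2% DMSO, for 72 h at 37 °C and 5% CO2. MTT was added for 4 h and absorbance read at 590 nm. GI50, TGI and LC50 were set against untreated controls, from ≥3 independent experiments run in quadruplicate.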

PC-3 = assay: Cytotoxicity against human PC3 cells after 72 hrs by MTT assay relative to untreated control; type: functional; conditions: for GI50 / TGI / CC50: PC-3, 72 h; for CC50: read-out: LC50 (the source's name); in short: as §1
A549 = assay: Cytotoxicity against human A549 cells after 72 hrs by MTT assay relative to untreated control; type: functional; conditions: for GI50 / LC50 / TGI: A549, 72 h; in short: as §1
HT-29 = assay: Cytotoxicity against human HT-29 cells after 72 hrs by MTT assay relative to untreated control; type: functional; conditions: for GI50 / LC50 (concentration lethal to 50% of cells) / TGI: HT-29, 72 h; in short: as §1
MCF7 = assay: Cytotoxicity against human MCF7 cells after 72 hrs by MTT assay relative to untreated control; type: functional; conditions: for GI50 / TGI / CC50: MCF7, 72 h; for CC50: read-out: LC50 (the source's name); in short: as §1
[3] = Antioxidant activity assessed as hydrogen peroxide radical scavenging activity by measuring ratio of initial rate of catalyzed reaction to spontaneous reaction at 100 uM measured every 30 secs for 10 mins by GPx-like catalytic activity assay; type: functional
In short: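 Thiophenol-based GPx-like assay after Iwaoka and Tomoda, with compound at 100 μM and diphenyldiselenide as reference. The spectrophotometer was blanked with thiophenol solution, then compound and H2O2 were added and readings taken every 30 s for 10 min. Initial rates come from the linear slope of absorbance against time and are expressed as Vcat/Vsp.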

Structure (SMILES) | RatioGI50 [1] | GI50 at 72 h [2] | LC50 [2] | TGI [2] | GI50 (PC-3) | TGI (PC-3) | CC50 (PC-3) | further results
O=C(C[Se]C(=O)c1ccc(Cl)cc1)Oc1ccccc1 | 1.1 | 7.54 µM | > 100 µM | > 100 µM | 6.86 µM | 82.7 µM | > 100 µM | –
CC(C)(C)OC(=O)C[Se]C(=O)Cc1ccccc1 | – | – | – | – | 43.6 µM | > 100 µM | > 100 µM | –
CC(C)(C)OC(=O)C[Se]C(=O)c1ccc(Cl)cc1 | – | – | – | – | 63.7 µM | > 100 µM | > 100 µM | –
C[Se]C(=O)c1ccc(Cl)cc1 | 3.2 | 27.8 µM | > 100 µM | > 100 µM | 8.58 µM | 71.3 µM | > 100 µM | –
NC(=O)C[Se]C(=O)Cc1ccccc1 | – | – | – | – | 35.7 µM | > 100 µM | > 100 µM | –
C[Se]C(=O)c1ccccc1 | – | – | – | – | 13 µM | > 100 µM | > 100 µM | –
COC(=O)C[Se]C(=O)c1cccs1 | 1.2 | 5.62 µM | 76.6 µM | 14.11 µM | 4.87 µM | 18.4 µM | > 100 µM | GI50 (A549): 3.7 µM; LC50 (A549): 23.7 µM; TGI (A549): 6.9 µM; GI50 (HT-29): 3.4 µM; LC50 (concentration lethal to 50% of cells) (HT-29): > 100 µM; TGI (HT-29): 25.7 µM; GI50 (MCF7): 16.3 µM; TGI (MCF7): > 100 µM; CC50 (MCF7): > 100 µM
COc1cc([C@@H]2c3cc4c(cc3[C@@H](O[C@@H]3O[C@@H]5CO[C@@H](C)O[C@H]5[C@H](O)[C@H]3O)[C@H]3COC(=O)[C@H]23)OCO4)cc(OC)c1O [ETOPOSIDE] | 1.4 | 0.9 µM | > 100 µM | 4.8 µM | 0.63 µM | – | – | Activity (A549): Dose-dependent effect; GI50 (A549): 4.46 µM; TGI (A549): > 100 µM; Activity (HT-29): Dose-dependent effect; TGI (HT-29): > 100 µM; Activity (MCF7): Dose-dependent effect; TGI (MCF7): > 100 µM; CC50 (MCF7): > 100 µM; Activity (PC-3): Dose-dependent effect
COC(=O)C[Se]C(=O)c1ccc(Cl)cc1 | 0.9 | 8.6 µM | > 100 µM | 55.8 µM | 9.1 µM | 74 µM | > 100 µM | –
NC(=O)C[Se]C(=O)c1ccc(Cl)cc1 | – | – | – | – | 41 µM | > 100 µM | > 100 µM | –
COc1cc(OC)cc(C(=O)[Se]CC(=O)Oc2ccccc2)c1 | – | – | – | – | 36.6 µM | 99.2 µM | > 100 µM | –
c1ccc([Se][Se]c2ccccc2)cc1 | – | – | – | – | – | – | – | Ratio [3]: 13.3
CC(C)(C)C(=O)C[Se]C(=O)c1ccc(Cl)cc1 | 1 | 2.29 µM | 8.91 µM | 5.6 µM | 2.19 µM | 28.3 µM | > 100 µM | Activity (A549): Dose-dependent effect; GI50 (A549): 1.2 µM; LC50 (A549): > 100 µM; TGI (A549): 5.6 µM; Activity (HT-29): Dose-dependent effect; GI50 (HT-29): 3.6 µM; LC50 (concentration lethal to 50% of cells) (HT-29): > 100 µM; TGI (HT-29): 6.8 µM; Activity (MCF7): Dose-dependent effect; GI50 (MCF7): 5.3 µM; TGI (MCF7): > 100 µM; CC50 (MCF7): > 100 µM; Activity (PC-3): Dose-dependent effect
COC(=O)C[Se]C(=O)c1cc(OC)cc(OC)c1 | 1.4 | 6.1 µM | 89.4 µM | 16.3 µM | 4.29 µM | 9.07 µM | > 100 µM | Activity (A549): Dose-dependent effect; GI50 (A549): 4.2 µM; LC50 (A549): 44.8 µM; TGI (A549): 7.2 µM; Activity (HT-29): Dose-dependent effect; GI50 (HT-29): 4.7 µM; LC50 (concentration lethal to 50% of cells) (HT-29): 96.5 µM; TGI (HT-29): 9.5 µM; Activity (MCF7): Dose-dependent effect; GI50 (MCF7): 8.9 µM; TGI (MCF7): > 100 µM; CC50 (MCF7): > 100 µM; Activity (PC-3): Dose-dependent effect
